ChEMBL document CHEMBL5154906, “Design of a Potent, Selective, and Brain-Penetrant Inhibitor of Wnt-Deactivating Enzyme Notum by Optimization of a Crystallographic Fragment Hit” (J Med Chem, 2022)
One block for each molecule: values may come before it.

Tests used:
[1] = Metabolic stability in mouse liver microsomes assessed as intrinsic clearance; format: ADME, Microsome; conditions: read-out: CLH
[2] = Metabolic stability in human liver microsomes assessed as intrinsic clearance; format: ADME, Microsome; conditions: read-out: CLH
[3] = Metabolic stability in rat liver microsomes assessed as intrinsic clearance; format: ADME, Microsome; conditions: read-out: CLH
[4] = Metabolic stability in dog liver microsomes assessed as intrinsic clearance; format: ADME, Canis lupus familiaris, Microsome; conditions: read-out: CLH
[5] = Metabolic stability in mouse hepatocyte assessed as intrinsic clearance measured per 10^6 cells; format: ADME, cell-based; conditions: hepatocytes, read-out: CLH
[6] = Drug uptake in mouse assessed as plasma concentration at 30 mg/kg, po administered twice daily for 7 days; format: ADME, organism-based; conditions: in vivo, 168 h, time 7 day
Procedure, shortened: (§1)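 Mice received 30 mg/kg orally twice daily, at T = 0 and 9 h, in formulation A (DMSO 2% v/v + 10% v/v Solutol in 1× PBS, 98% v/v). Plasma and brain drug concentrations were followed over time.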

[7] = Drug uptake in mouse assessed as brain concentration at 30 mg/kg, po administered twice daily for 7 days; format: ADME, organism-based; conditions: in vivo, 168 h, time 7 day; procedure, shortened: as §1
[8] = biological target: Casein kinase I isoform alpha (Homo sapiens) (UniProt P48729); test: Inhibition of CK1 (unknown origin) at 10 uM relative to control
Sequence of Casein kinase I isoform alpha (Homo sapiens) (P48729 2-337 limits assumed): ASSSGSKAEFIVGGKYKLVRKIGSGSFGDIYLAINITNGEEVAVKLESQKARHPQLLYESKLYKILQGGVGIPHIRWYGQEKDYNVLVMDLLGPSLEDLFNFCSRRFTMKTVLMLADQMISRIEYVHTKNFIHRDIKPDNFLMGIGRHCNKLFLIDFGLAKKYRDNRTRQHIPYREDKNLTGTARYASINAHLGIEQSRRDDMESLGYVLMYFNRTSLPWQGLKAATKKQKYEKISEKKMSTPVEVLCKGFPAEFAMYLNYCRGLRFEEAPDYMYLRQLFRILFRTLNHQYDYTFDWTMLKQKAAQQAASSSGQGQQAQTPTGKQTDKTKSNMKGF

[9] = biological target: Glycogen synthase kinase-3 (Homo sapiens) (UniProt P49840+P49841); test: Inhibition of GSK3 (unknown origin) at 10 uM relative to control; format: protein assay
Sequence of Glycogen synthase kinase-3 (Homo sapiens) (P49840 whole entry, looked up): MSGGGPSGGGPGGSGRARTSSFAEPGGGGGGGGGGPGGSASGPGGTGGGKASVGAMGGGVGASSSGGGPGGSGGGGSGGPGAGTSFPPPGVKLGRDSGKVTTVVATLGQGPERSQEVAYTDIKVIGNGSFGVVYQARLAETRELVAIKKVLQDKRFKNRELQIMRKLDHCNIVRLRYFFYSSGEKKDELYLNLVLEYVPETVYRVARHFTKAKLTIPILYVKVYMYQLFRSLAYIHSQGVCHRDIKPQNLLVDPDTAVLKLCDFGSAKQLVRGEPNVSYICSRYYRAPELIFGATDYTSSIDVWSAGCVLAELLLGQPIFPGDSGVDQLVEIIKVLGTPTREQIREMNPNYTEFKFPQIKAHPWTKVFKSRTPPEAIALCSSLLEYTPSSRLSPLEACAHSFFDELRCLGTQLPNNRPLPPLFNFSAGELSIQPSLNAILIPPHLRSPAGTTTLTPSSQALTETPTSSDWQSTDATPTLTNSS
Sequence of Glycogen synthase kinase-3 (Homo sapiens) (P49841 whole entry, looked up): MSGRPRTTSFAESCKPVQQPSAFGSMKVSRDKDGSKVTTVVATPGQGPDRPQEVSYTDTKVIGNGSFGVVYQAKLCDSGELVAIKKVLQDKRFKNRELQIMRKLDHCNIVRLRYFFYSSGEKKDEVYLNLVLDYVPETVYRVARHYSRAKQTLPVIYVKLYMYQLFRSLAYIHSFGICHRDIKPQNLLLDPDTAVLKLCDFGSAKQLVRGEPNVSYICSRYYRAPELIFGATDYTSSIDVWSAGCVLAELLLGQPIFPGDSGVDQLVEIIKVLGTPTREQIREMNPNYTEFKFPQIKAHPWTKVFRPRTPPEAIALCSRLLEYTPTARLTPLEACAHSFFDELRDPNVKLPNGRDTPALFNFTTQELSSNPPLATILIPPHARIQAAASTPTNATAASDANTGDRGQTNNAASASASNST

in vivo = conditions: Sprague-Dawley, rat, brain, po, 10 mg/kg
[10] = Toxicity in wild type mouse at 30 mg/kg, po administered twice daily for 7 days; conditions: in vivo, 168 h
[11] = Toxicity in aged APP/PS1 mouse at 30 mg/kg, po administered twice daily for 7 days; conditions: in vivo, 168 h
[12] = biological target: T1, Palmitoleoyl-protein carboxylesterase NOTUM (Homo sapiens, UniProt Q6P988, C330S); test: Inhibition of human Notum (S81 to T451 residues) Cys330Ser mutant expressed in HEK293S cells using OPTS as substrate incubated for 40 mins by fluorescence based assay
T1 sequence (Q6P988 20-496 C330S limits assumed): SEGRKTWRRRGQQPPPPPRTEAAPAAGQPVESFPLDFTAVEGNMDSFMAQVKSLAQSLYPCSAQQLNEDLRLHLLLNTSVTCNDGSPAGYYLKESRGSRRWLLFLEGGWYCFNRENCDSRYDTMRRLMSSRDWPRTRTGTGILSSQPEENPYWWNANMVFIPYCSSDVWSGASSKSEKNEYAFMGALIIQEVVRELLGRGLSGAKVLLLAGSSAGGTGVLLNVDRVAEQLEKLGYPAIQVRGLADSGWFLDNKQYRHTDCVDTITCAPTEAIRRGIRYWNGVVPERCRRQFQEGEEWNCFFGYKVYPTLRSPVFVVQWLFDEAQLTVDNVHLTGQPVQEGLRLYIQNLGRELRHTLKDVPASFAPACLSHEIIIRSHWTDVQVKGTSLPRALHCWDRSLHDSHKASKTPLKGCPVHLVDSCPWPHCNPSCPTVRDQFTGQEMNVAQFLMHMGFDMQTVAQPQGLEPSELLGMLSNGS

[13] = biological target: T1, Palmitoleoyl-protein carboxylesterase NOTUM; test: Inhibition of human Notum (S81 to T451 residues) Cys330Ser mutant expressed in HEK293S cells at 100 uM using OPTS as substrate incubated for 40 mins by fluorescence based assay relative to control; format: cell-based
Procedure, shortened: (§2)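 Recombinant human Notum (81–451, Cys330Ser) was the enzyme and OPTS the carboxylesterase substrate. Values are percent inhibition at a single concentration, 10 μM or 100 μM.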

[14] = biological target: T1, Palmitoleoyl-protein carboxylesterase NOTUM; test: Inhibition of human Notum (S81 to T451 residues) Cys330Ser mutant expressed in HEK293S cells at 10 uM using OPTS as substrate incubated for 40 mins by fluorescence based assay relative to control; format: cell-based; procedure, shortened: as §2
[15] = Efflux ratio of apparent permeability from basolateral to apical side over apical to basolateral side in MDCK-MDR1 cells; conditions: dog

Structure (SMILES): FC(F)(F)c1c(Cl)ccc(-n2ccnn2)c1Cl
microsomal CLint [1]: 3.2 µL/min/mg
microsomal CLint [2]: 1.5 µL/min/mg
microsomal CLint [3]: < 9.6 µL/min/mg
microsomal CLint [4]: 10.8 µL/min/mg
hepatocyte CLint [5]: 19.4 µL/min/1e6 cells
Cp [6]: Active
Ct [7]: Active
inhibition [8]: < 50%
inhibition [9]: < 50%
AUC(0-inf) (in vivo): 46100 ng·h/mL
Activity [10]: Non-Toxic
Activity [11]: Non-Toxic

Structure (SMILES): OCc1cn(-c2ccc3c(c2)OCCO3)nn1
IC50 [12]: 32 µM

Structure (SMILES): OCc1cn(-c2ccc(F)cc2)nn1
inhibition at 100 µM [13]: 40%

Structure (SMILES): OCc1cn(-c2cc(Cl)ccc2Cl)nn1
IC50 [12]: 23 µM

Structure (SMILES): OCc1cn(-c2ccc3c(c2)OCO3)nn1
IC50 [12]: 28 µM

Structure (SMILES): OCc1cn(-c2ccc(C(F)(F)F)cc2)nn1
IC50 [12]: 8.8 µM

Structure (SMILES): OCc1cn(-c2ccccc2Cl)nn1
IC50 [12]: 32 µM

Structure (SMILES): Cc1cccc(-n2cc(CO)nn2)c1
inhibition at 10 µM [14]: 40%

Structure (SMILES): OCc1cn(-c2ccc(Cl)c(C(F)(F)F)c2Cl)nn1
microsomal CLint [1]: 6.7 µL/min/mg
microsomal CLint [2]: 1.7 µL/min/mg
hepatocyte CLint [5]: 48 µL/min/1e6 cells

Structure (SMILES): FC(F)(F)c1c(Cl)cnc(-n2ccnn2)c1Cl
Ratio [15]: 2.5

Structure (SMILES): [2H]c1nnn(-c2ccc(Cl)c(C(F)(F)F)c2Cl)c1[2H]
microsomal CLint [1]: 5.4 µL/min/mg

Structure (SMILES): OCc1cn(-c2ccccc2F)nn1
IC50 [12]: 64 µM

Further molecules by falling IC50 [12], results first:

IC50 [12]: 6.3 µM
Structure (SMILES): OCc1cn(-c2cccc(Cl)c2)nn1

IC50 [12]: 5.6 µM
Structure (SMILES): OCc1cn(-c2ccc(Cl)cc2Cl)nn1

IC50 [12]: 5.1 µM
Structure (SMILES): OCc1cn(-c2cccc(Cl)c2Cl)nn1

IC50 [12]: 2.4 µM
Structure (SMILES): OCc1cn(-c2cc(Cl)cc(Cl)c2)nn1

IC50 [12]: 2.3 µM
Structure (SMILES): OCc1cn(-c2cccc(C(F)(F)F)c2)nn1

IC50 [12]: 1 µM
Structure (SMILES): OCc1cn(-c2ccc(C(F)(F)F)c(Cl)c2)nn1

IC50 [12]: 0.73 µM
Structure (SMILES): Cc1ccc(-n2cc(CO)nn2)cc1C

IC50 [12]: 0.5 µM
microsomal CLint [2]: 12 µL/min/mg
Structure (SMILES): OCc1cn(-c2ccc(Cl)c(Cl)c2)nn1

IC50 [12]: 0.065 µM
Structure (SMILES): OCc1cn(-c2ccc(Cl)c(C(F)(F)F)c2)nn1
